Results published in ChEMBL document CHEMBL1149742, “Displacement activity of bisbenzylisoquinoline alkaloids at striatal 3H-SCH 23390 and 3H-raclopride binding sites” (J Nat Prod, 1992).

What was measured:
[1] = biological target: D(2) dopamine receptor (Rattus norvegicus, UniProt P61169); experiment: Displacement of [3H]raclopride from dopamine D2 receptor in Wistar rat striatal membrane by liquid scintillation counting; assay type: cell membranes, Striatum
Outline: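 Male Wistar rat (200–250 g) striatal membranes, centrifuged four times at 20,000 g, resuspended in Tris-ions buffer (120 mM NaCl, 5 mM KCl, 1 mM CaCl2, 1 mM MgCl2, 0.1% ascorbic acid, pH 7.4). 200 µg protein incubated 1 h at 25° with 0.5 nM [3H]raclopride (final), compounds at 6 or 11 concentrations 10^-9–10^-4 M. Nonspecific binding with 50 µM apomorphine. GF/B filtration. IC50 by Litchfield–Wilcoxon, 4–8 determinations per concentration.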

[2] = organism: Rattus norvegicus; experiment: Selectivity ratio of IC50 for dopamine D1 receptor in Wistar rat striatal membrane to IC50 for dopamine D2 receptor in Wistar rat striatal membrane; assay type: cell membranes
[3] = biological target: D(1A) dopamine receptor (Rattus norvegicus, UniProt P18901); experiment: Displacement of [3H]SCH23390 from dopamine D1 receptor in Wistar rat striatal membrane by liquid scintillation counting; assay type: cell membranes, Striatum
Outline: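 Striata from male Wistar rats (200–250 g) homogenized in 50 mM Tris-HCl pH 7.4, centrifuged twice at 20,000 g, resuspended in Tris-Mg buffer (5 mM MgSO4, 0.5 mM EDTA, 0.02% ascorbic acid). 100 µg protein incubated 1 h at 25° with 0.25 nM [3H]SCH 23390 (final), compounds at 6 or 11 concentrations 10^-9–10^-4 M. Nonspecific binding with 30 µM SK&F 38393. GF/B filtration. IC50 with 95% confidence limits by Litchfield–Wilcoxon, 4–8 determinations per concentration.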

D(2) dopamine receptor, sequence (P61169 whole entry): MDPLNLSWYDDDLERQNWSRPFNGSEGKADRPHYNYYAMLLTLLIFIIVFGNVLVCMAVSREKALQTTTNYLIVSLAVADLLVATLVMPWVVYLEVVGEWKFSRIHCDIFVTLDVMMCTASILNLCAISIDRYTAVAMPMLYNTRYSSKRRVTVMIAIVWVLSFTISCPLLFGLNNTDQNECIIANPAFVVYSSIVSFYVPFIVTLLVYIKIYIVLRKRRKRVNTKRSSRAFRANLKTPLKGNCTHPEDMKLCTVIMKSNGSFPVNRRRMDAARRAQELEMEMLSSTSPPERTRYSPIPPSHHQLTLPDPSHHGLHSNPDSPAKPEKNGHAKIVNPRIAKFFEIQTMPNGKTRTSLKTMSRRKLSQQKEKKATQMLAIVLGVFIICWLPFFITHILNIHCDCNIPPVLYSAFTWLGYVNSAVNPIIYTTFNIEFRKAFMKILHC
D(1A) dopamine receptor, sequence (P18901 whole entry): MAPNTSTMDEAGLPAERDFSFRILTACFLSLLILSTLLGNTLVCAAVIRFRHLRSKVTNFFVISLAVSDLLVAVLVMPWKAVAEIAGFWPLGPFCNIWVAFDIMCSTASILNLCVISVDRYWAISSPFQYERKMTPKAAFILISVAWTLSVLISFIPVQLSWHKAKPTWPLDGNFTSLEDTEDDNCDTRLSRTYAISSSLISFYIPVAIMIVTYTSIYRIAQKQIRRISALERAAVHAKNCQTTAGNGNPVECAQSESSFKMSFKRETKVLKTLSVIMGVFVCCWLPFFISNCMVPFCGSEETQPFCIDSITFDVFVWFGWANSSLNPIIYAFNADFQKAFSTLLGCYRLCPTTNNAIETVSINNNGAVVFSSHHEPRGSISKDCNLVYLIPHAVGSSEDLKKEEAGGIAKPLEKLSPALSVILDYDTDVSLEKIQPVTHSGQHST

Row | IC50 [1] | Ratio IC50 [2] | IC50 [3] | Compound
1 | 81.6 µM | > 1.2 | > 100 µM | COc1ccc(C[C@H]2c3c(cc(OC)c4c3Oc3cc5c(cc3O4)CCN(C)C5=O)CCN2C)cc1-c1cc(C=O)ccc1O
2 | > 100 µM |  | > 100 µM | COc1cc2c(cc1OC)[C@@H](Cc1ccc(OC)c(Oc3ccc(C[C@H]4NCCc5cc(OC)c(OC)cc54)cc3)c1)N(C)CC2
3 | > 100 µM |  | > 100 µM | COc1cc2c(cc1OC)[C@@H](Cc1ccc(Oc3cc(C[C@@H]4c5cc(OC)c(OC)cc5CCN4C)ccc3OC)cc1)N(C)CC2
4 | 0.027 µM | 207 | 5.6 µM | COc1cc2c(cc1O)[C@@H](Cc1ccc(OC)c(Oc3ccc(C[C@H]4c5cc(O)c(OC)cc5CCN4C)cc3)c1)N(C)CC2
5 | 0.3 µM | 3.5 | 1.04 µM | COc1cc2c(cc1O)[C@@H](Cc1ccc(O)c(Oc3ccc(C[C@H]4c5cc(O)c(OC)cc5CCN4C)cc3)c1)N(C)CC2
6 | 2.76 µM | 4 | 11.1 µM | COc1cc2c3cc1Oc1c(O)c(OC)cc4c1[C@H](Cc1ccc(OC)c(c1)-c1cc(ccc1O)C(=O)[C@H]3N(C)CC2)N(C)CC4
7 | 28.4 µM | 1.4 | 39.1 µM | COc1ccc2cc1Oc1ccc(cc1)C[C@H]1c3c(cc(OC)c(OC)c3Oc3cc4c(cc3OC)CCN(C)[C@@H]4C2)CCN1C
8 | 10 µM | > 3 | > 30 µM | COc1cc2c(cc1Oc1c(O)c(OC)cc3c1[C@H](Cc1ccc(OC)c(-c4cc(C=O)ccc4O)c1)N(C)CC3)C(=O)N(C)CC2
9 | 16.2 µM | 5.6 | 90.2 µM | COc1cc2c3cc1Oc1c(O)c(OC)cc4c1[C@@H](C(=O)c1ccc(O)c(c1)-c1cc(ccc1OC)C[C@H]3N(C)CC2)N(C)CC4
10 | 1.45 µM | 3.9 | 5.64 µM | COc1cc2c(cc1OC)[C@@H](Cc1ccc(Oc3cc(C[C@H]4c5cc(OC)c(OC)cc5CCN4C)ccc3OC)cc1)N(C)CC2

Row | Compound | IC50 [1] | Ratio IC50 [2] | IC50 [3]
11 | COc1ccc2cc1Oc1ccc(cc1)C[C@H]1c3cc(c(OC)cc3CCN1C)Oc1c(OC)c(OC)cc3c1[C@@H](C2)N(C)CC3 | 0.67 µM | 49.6 | 33.3 µM
12 | COc1ccc2cc1Oc1ccc(cc1)C[C@@H]1c3c(cc(OC)c(O)c3Oc3cc4c(cc3OC)CCN(C)[C@H]4C2)CCN1C (racemic) | 66.4 µM | 0.2 | 15.4 µM
13 | COc1ccc(C=O)cc1Oc1ccc(C[C@H]2c3c(cc(OC)c(OC)c3Oc3cc4c(cc3OC)CCN(C)C4=O)CCN2C)cc1 | > 30 µM |  | > 30 µM
14 | COc1cc2c3cc1Oc1c(O)c(OC)cc4c1[C@H](Cc1ccc(OC)c(c1)-c1cc(ccc1O)C[C@H]3N(C)CC2)N(C)CC4 | 3.18 µM | 31.4 | > 100 µM
